Screening data deposited in PubChem by several laboratories.
Shown are actives, neighbours in structure and some others; about 2% of the full set was active somewhere.
HIF activator – HIF pathway transcriptional activation. AID 1910. actives 0.32% (n = 300,000). activation, % at 7.5 µM (by protocol). U2OS HRE-luciferase reporter, luminescence; normalized: DMSO 0%, desferrioxamine 100%;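 active means mean activation of at least 10% of the iron chelator positive control signal, with at least half of replicates also reaching 10%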
TROY NFkB inh – inhibitors of TROY-dependent NF-kB signaling | AID 1347056 | actives 0.98% (n = 360,000) | Q293 LMP1-TROYcd NF-kB luciferase reporter, 4 h | inhibition, % at 10 µM;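 active means compounds whose plate-normalised and pattern-corrected inhibition of the luciferase reporter signal at the single screening dose is 50% or more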
LMP1 NFkB inh – inhibitors of Epstein-Barr LMP1-induced NF-kappaB reporter; AID 504558; LMP1-induced NF-kappaB luciferase reporter cells, luminescence; actives 0.69% (n = 350,000); inhibition, % at 12.5 µM; in the data active means inhibition above about 41%
NR2E3 ag-1 – activates human NR2E3 receptor; CHO-S Gal4-NCOR/VP16-NR2E3 two-hybrid, luciferase; inhibition of corepressor binding, % at 3.98 µM; actives 0.35% (n = 360,000); AID 602229;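 active means inhibition above the mean of all tested compounds plus 3 SD, cut at about 70% in these data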;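 further: higher means lower luciferase signal from less NR2E3 corepressor binding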
Target sequence (Q9Y5X4 whole entry, looked up, the tested form may be a part): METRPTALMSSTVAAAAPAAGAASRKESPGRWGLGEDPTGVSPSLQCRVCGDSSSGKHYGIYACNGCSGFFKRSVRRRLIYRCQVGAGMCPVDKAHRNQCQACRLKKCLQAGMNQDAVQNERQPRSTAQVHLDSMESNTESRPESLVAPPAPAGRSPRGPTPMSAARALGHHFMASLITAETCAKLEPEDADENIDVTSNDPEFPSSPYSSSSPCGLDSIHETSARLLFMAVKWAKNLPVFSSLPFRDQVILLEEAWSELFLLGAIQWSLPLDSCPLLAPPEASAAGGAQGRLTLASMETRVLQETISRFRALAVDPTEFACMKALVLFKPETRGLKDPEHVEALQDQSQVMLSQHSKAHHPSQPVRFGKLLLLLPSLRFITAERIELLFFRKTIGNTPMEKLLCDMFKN
NR2E3 ag-2 – agonists of human nuclear receptor NR2E3. Q9Y5X4. GST-NR2E3/biotin-RetCOR TR-FRET, 1536-well. inhibition of corepressor binding, % at 4.78 µM. actives 0.12% (n = 320,000). AID 2300;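 active means percent inhibition above the cutoff of mean plus 3 SD of all tested compounds, set per screening campaign, cut at about 20% in these data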
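system = GST-tagged NR2E3 plus biotinylated RetCOR corepressor | input = 1.35 nM GST-NR2E3 | also added = 7 nM biotin-RetCOR | schedule = 5 h incubation at 4 °C | measured by = TR-FRET with europium anti-GST and streptavidin-D2, 340 nm excitation | read-out = percent loss of FRET ratio relative to control wells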
A number is an active result; n = inactive; x = no result given.

SMILES	HIF activator	TROY NFkB inh	LMP1 NFkB inh	NR2E3 ag-1	NR2E3 ag-2
O=c1oc2ccccc2c(O)c1/C=N/c1ccccn1	n	n	49.6	n	n
Cc1cccc(N2CCN(C(=O)C3CCN(c4ncnc5c4nc4n5CCCCC4)CC3)CC2C)c1 (configuration not stated)	n	52.0	n	n	n
CCN1C(=O)[C@@H]2[C@@H](c3ccc(SC4CCCCC4)cc3)N3CCCC[C@@]3(C(=O)OC)[C@@H]2C1=O	n	63	n	n	n
CCOc1cc(S(=O)(=O)NCc2cccs2)ccc1Cl	n	n	n	n	n
O=C(Nc1ccc(NC(=O)c2ccco2)nc1)c1ccco1	n	n	45	n	n
NC(=O)C1=CC2C3C=CC2(O)C(=O)OC3O1 (configuration not stated)	x	n	n	n	x
O=C1C=CC(=O)c2c(O)c(N3CCN(CCO)CC3)c(Cl)c(O)c21	x	n	72	n	x
CCCCCN(C(=O)COC(=O)CSc1ccc([N+](=O)[O-])cc1)c1c(N)n(CCCC)c(=O)[nH]c1=O	n	n	n	n	n
COc1ccc(-n2c(C)cc(C(=O)COc3ccc(C)nc3[N+](=O)[O-])c2C)cc1	n	57.9	n	n	n
O=C(CCl)N1CCN2C(=O)c3ccccc3C12c1ccc(Cl)cc1 (configuration not stated)	n	n	n	n	n
Cc1cccc(N2CCN(C(=O)C3CCN(c4ncnc5c4nc4n5CCCCC4)CC3)CC2)c1C	n	64.8	n	n	n
CCNC(=O)C1(C)CCCN(C(=O)c2cc3ccccc3s2)C1 (configuration not stated)	x	n	x	n	x
Cc1ccc(NN=C2c3ccccc3-c3ccccc32)cc1	n	52	n	n	n
COc1ccc(C(O)C(CN2CCOCC2)c2ccccc2)cc1F (configuration not stated)	n	55	n	n	n
Cc1ccc(N2C(=O)c3ccccc3C2=O)cc1	n	n	n	n	n
Cc1cc(C(=O)CN2CCC(C)CC2)c(C)n1-c1ccccc1F	n	80	n	n	n
CCOC(=O)CCSc1nc(N2CCOCC2)c2c(c1C#N)CC(C)(C)OC2	n	n	63	n	n
Cc1c(CNCC(C)c2ccccc2)c(C(=O)O)c(C)n1Cc1ccccc1 (configuration not stated)	n	n	n	n	n
O=C1OC(c2ccc(F)cc2)CC1CN1CCOCC1 (configuration not stated)	x	n	x	n	x
O=c1[nH]nc(Br)c(=O)n1C(c1ccccc1)c1ccccc1	x	n	n	n	x
CC(C)CC(=O)Nc1cccc(-c2csc(-c3ccccc3)n2)c1	n	n	67	n	n
CCN(Cc1ccc2c(c1)OCCO2)C(=O)CSc1nc(C)nc2sc(C)c(C)c12	x	57.6	n	n	n
COc1cccc(/C=N/NC(=O)c2ccoc2C)c1O	25	n	n	n	n
Nc1nc(Nc2ccccc2)nc(NC2CCCCC2)c1[N+](=O)[O-]	n	74	n	n	n
Cc1noc(C)c1C(=O)Nc1cccc(S(=O)(=O)N2CCOCC2)c1	x	n	n	n	n
SMILES	HIF activator	TROY NFkB inh	LMP1 NFkB inh	NR2E3 ag-1	NR2E3 ag-2
O=C(C[n+]1ccccc1)Nc1ccccc1C(F)(F)F	n	n	n	n	n
Cn1nnnc1Sc1c(Cl)cccc1[N+](=O)[O-]	n	n	n	n	n
CC1CCc2nc(N)c(C#N)c(-c3ccncc3)c2C1 (configuration not stated)	n	n	n	n	n
CC(=O)c1ccc(NC(=O)CC2S/C(=N/N=C3CCCCCC3)NC2=O)cc1 (configuration not stated)	n	n	n	n	x
Cc1nn(C(=O)c2cccnc2)c(C)c1Sc1ccccc1	103	n	n	n	n
CCc1nc2c(OCCn3cccc3)cccn2c1N(C)C(=O)c1ccc(OC)cc1	x	n	x	n	x
COc1ccccc1-c1nnc(Sc2nc([N+](=O)[O-])nn2C)o1	n	n	57.4	n	n
CN(C)S(=O)(=O)c1ccc(NC(=O)COc2cccc3c2OC(C)(C)C3)cc1	x	n	n	n	x
